Data on 1 substance can be found in PMC4304478 (Journal of the American Chemical Society, 2014).

Test [1] has as its target integrin receptors (αvβ5) expressed on MDA-MB-231 cells (Homo sapiens, UniProt P06756+P18084). Put plainly: Competition binding assay with Alexa488-2.5F on MDA-MB-231 cells. As to conditions: from competition IC50 values.
Test [2] concerns MDA-MB-231 cells. Put plainly: Cell proliferation assay. The settings on record: varying concentrations, 12–72 h, Cell Counting Kit-8; relative to cilengitide. The format is cell-based, human. Put shortly:
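MDA-MB-231 cells exposed to varying concentrations of test knottins or a reference compound for 12–72 h. Proliferation was read out as […] activity in living cells with the CCK-8 kit. Concentration–response was read at 72 h, and the time course used 1 μM protein. Values are expressed relative to an untreated control.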
(Tetrazolium assays rely on reduction of a dye to a coloured formazan, in cell work by metabolically active cells.)

*1 amine or outer side, *2 acyl side, *3 side chain or, on linkers, in order; H or OH if unused. Bridges are numbered along the chain shown (N, C = ends). Roman numbers before positions name the chains, in order. Where no end group is shown, it is not given here. [ ]: non-standard residue; d: D form. X1 = O=C(NCCCOCCCCOCCCNC(=O)c1ccc(/C=N/OCC(=O)[*:2])cc1)c1ccc(/C=N/OCC(=O)[*:1])cc1; Dap = NC[C@H](N)C(=O)O

integrin receptors (αvβ5) expressed on MDA-MB-231 cells, sequence (P06756 891-1048): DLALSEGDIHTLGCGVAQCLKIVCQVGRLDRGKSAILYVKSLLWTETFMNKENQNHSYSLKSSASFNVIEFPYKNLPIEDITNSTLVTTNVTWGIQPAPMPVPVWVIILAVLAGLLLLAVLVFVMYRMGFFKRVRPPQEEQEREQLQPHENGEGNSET
integrin receptors (αvβ5) expressed on MDA-MB-231 cells, sequence (P18084 24-799): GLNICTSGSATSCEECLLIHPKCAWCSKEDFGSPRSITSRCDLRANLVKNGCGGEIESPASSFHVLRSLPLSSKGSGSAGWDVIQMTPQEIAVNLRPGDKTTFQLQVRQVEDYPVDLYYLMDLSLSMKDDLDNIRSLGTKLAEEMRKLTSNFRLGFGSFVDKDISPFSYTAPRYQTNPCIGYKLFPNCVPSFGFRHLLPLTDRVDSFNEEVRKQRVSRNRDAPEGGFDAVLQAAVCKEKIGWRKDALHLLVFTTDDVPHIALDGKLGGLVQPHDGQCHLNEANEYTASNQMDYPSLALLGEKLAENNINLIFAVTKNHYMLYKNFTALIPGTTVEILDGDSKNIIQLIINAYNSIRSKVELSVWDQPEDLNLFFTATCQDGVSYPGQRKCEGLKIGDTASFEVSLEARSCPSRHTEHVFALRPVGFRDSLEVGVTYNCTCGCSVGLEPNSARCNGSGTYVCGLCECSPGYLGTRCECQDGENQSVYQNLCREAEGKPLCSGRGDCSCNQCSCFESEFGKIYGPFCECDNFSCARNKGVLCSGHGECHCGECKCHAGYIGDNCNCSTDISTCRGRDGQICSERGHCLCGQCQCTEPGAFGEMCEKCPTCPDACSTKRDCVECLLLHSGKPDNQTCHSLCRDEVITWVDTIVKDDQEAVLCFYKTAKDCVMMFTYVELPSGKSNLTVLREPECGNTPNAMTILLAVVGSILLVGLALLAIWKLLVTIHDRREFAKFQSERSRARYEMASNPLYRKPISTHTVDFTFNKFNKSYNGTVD
integrin receptors (αvβ5) expressed on MDA-MB-231 cells, sequence (P06756 31-889): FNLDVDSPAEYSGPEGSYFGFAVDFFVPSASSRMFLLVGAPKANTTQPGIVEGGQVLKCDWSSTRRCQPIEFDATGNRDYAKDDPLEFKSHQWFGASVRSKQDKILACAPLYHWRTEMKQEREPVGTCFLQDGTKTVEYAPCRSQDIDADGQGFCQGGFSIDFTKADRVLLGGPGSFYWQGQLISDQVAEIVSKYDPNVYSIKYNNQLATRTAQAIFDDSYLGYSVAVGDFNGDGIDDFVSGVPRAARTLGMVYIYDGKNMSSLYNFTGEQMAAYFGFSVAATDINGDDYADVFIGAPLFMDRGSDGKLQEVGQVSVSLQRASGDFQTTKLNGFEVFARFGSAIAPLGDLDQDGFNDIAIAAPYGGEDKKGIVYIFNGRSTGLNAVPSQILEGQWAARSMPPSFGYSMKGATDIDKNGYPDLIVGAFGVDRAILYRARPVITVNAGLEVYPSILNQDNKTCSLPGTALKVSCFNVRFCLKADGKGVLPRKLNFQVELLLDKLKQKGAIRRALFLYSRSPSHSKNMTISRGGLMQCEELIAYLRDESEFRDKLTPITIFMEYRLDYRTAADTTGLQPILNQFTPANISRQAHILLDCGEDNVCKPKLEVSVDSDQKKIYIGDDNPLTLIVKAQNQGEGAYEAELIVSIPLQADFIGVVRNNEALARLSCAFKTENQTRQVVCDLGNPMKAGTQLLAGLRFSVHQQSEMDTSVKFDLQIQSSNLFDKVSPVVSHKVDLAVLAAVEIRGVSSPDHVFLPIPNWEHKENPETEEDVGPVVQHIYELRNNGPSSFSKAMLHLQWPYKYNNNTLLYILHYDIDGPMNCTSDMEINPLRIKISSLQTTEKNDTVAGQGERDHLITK

In the case of “I: GCPRPRGDNPPLTC[Dap]QDSDCLAGCVCGPNGFCG-NH2 / II: GCPRPRGDNPPLTC[Dap]QDSDCLAGCVCGPNGFCG-NH2 (disulfide I:2-I:24, I:14-I:26, I:20-I:32, II:2-II:24, II:14-II:26, II:20-II:32; linker I:15-II:15 via X1) [D2.5F_1]”, in test [1], the “Increase in relative binding affinity compared with cilengitide” value amounted to 500 fold and the “Increase in relative binding affinity compared with the knottin monomer” value is on record as 60 fold. In addition, the “Inhibition of MDA-MB-231 cell proliferation” value in test [2] is recorded as “significantly more potent”.
